Measurements collected from several papers.
pIC50: −log10 of the molar value.
Cell line: MDA-MB-435
Read-out: cell growth or viability

CC(C)C[C@H](NC(=O)[C@H](Cc1ccccc1)NC(=O)c1cnccn1)B(O)O
pIC50 (ATP luminescence): 8.10

COc1ccc(N(C)c2ncnc3c2CCC3)cc1
pIC50 (SRB): 7.30

CCOC(=O)c1[nH]c(Br)c(-c2ccc(Br)cc2)c1Br
pIC50 (SRB): 6.51

COc1ccc(-c2ccc(-c3ccc(C(=N)N)nc3)s2)cc1
GI50 (SRB): 1730 nM

CCOC(=O)c1[nH]c(Br)c(-c2ccc(Cl)c(Cl)c2)c1Br
pIC50 (SRB): 6.09

COc1ccc(C(=O)/C=C/c2c(F)cccc2Cl)cc1S(N)(=O)=O
inhibition (SRB; 10 µM): 93%

CCOC(=O)c1[nH]c(Br)c(-c2ccc(OC)cc2)c1Br
pIC50 (SRB): 6.07

COc1ccccc1/C=C/C(=O)c1ccc(OC)c(S(N)(=O)=O)c1
inhibition (SRB; 10 µM): 73%

O=C1NC(=NCc2cccs2)S/C1=C\c1ccc2ncccc2c1
pIC50: 5.18

COc1ccc(C(=O)/C=C/c2cccc(Br)c2)cc1S(N)(=O)=O
inhibition (SRB; 10 µM): 106%

COc1cc(-c2ccc(-c3ccc(C(=N)N)nc3)s2)cc(OC)c1OC
GI50 (SRB): 1620 nM

CCOC(=O)c1[nH]c(Br)c(-c2ccc(Cl)cc2)c1Br
pIC50 (SRB): 6.04

COc1ccc(C(=O)/C=C/c2ccc3ccccc3c2)cc1S(N)(=O)=O
inhibition (SRB; 10 µM): 98%
